Source: ChEMBL document CHEMBL1156823, “Design and synthesis of novel quinone inhibitors targeted to the redox function of apurinic/apyrimidinic endonuclease 1/redox enhancing factor-1 (Ape1/ref-1)” (J Med Chem, 2010)
pIC50: −log10 of the molar value. Activity calls are given as the source filed them. The rule behind the calls is not given here.

How the values were obtained:
[1] = Growth inhibition of human Hey-C2 cells after 72 hrs by MTS assay; format: functional; settings: Hey-C2, 72 h
Procedure, shortened: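 Hey-C2 ovarian cancer cells grown in RPMI 1640 with 10% fetal calf serum; 2–4,000 cells per well in triplicate, adhered overnight, then exposed to drug for 72 h at 37 °C. MTS reagent (0.05 mg/mL) added for 4 h at 37 °C, absorbance read at 490 nm, normalized to media-alone wells. GI50 is the average of three experiments.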

[2] = target: T1, DNA repair nuclease/redox regulator APEX1 (Homo sapiens, UniProt P27695); assay: Inhibition of Ape1/ref-1 endonuclease activity up to 100 uM
T1 sequence (P27695 whole entry): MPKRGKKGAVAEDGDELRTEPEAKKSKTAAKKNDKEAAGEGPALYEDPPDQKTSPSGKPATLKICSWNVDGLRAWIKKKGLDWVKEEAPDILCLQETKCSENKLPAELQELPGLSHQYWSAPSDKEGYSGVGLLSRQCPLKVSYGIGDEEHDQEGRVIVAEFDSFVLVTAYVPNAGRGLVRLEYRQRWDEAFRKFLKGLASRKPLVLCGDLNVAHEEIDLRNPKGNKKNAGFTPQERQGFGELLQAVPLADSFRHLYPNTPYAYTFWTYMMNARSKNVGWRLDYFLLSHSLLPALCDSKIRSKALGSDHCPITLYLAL

[3] = target: T1, DNA repair nuclease/redox regulator APEX1; assay: Inhibition of Ape1/ref-1 redox activity in presence of 0.02 mM DTT and human Hey-C2 cells nuclear extracts by EMSA; format: cell-free
Procedure, shortened: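 Purified Ape1 reduced with 1.0 mM DTT at 37 °C for 10 min, then diluted in PBS. Poly(dI-dC) added for 5 min, then HEX-labeled AP-1 consensus duplex (0.1 pmol) for 30 min at room temperature. Final DTT 0.02 mM.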

Row | inhibition [2] | pIC50 [3] | Compound | GI50 [1] [µM]
1 | inactive |  | CC1=C(/C=C(\C)C(=O)O)C(=O)c2ccccc2C1=O | 45
2 | inactive | 6.00 | COC1=C(/C=C(\C)C(=O)O)C(=O)c2ccccc2C1=O | 40
3 | inactive |  | CCCCCCCCC/C(=C\C1=C(C)C(=O)C(OC)=C(OC)C1=O)C(=O)O [APX-3330] | 35
4 | inactive |  | COC1=C(OC)C(=O)C(/C=C/C(=O)O)=C(C)C1=O | 250
5 | inactive |  | CCCCCCCCC/C(=C\C1=C(C)C(=O)C(OC)=C(OC)C1=O)C(=O)NCCO | 35
6 | inactive |  | COCC/C(=C\C1=C(C)C(=O)C(OC)=C(OC)C1=O)C(=O)O | 200
7 | inactive |  | CCCC/C(=C\C1=C(C)C(=O)C(OC)=C(OC)C1=O)C(=O)O | 85
8 | inactive |  | COC1=C(OC)C(=O)C(/C=C(\C)C(=O)O)=C(C)C1=O | 130
9 | inactive | 5.52 | COC1=C(OC)C(=O)C(/C=C(\C)C(=O)O)=C(Cl)C1=O | 45

Further lines, the compound ahead of its results:

Row | Compound | inhibition [2] | pIC50 [3] | GI50 [1] [µM]
10 | CSC1=C(/C=C(\C)C(=O)O)C(=O)c2ccccc2C1=O | inactive |  | 30
11 | C/C(=C\C1=C(Cl)C(=O)c2ccccc2C1=O)C(=O)O | inactive |  | 15
12 | C/C(=C\C1=C(Br)C(=O)c2ccccc2C1=O)C(=O)O |  |  | 13
13 | C/C(=C\C1=C(F)C(=O)c2ccccc2C1=O)C(=O)O | inactive |  | 50
14 | C/C(=C\C1=C(Cl)C(=O)c2ccccc2C1=O)C(=O)NCCO | inactive | 6.00 | 8
15 | C/C(=C/C1=C(Cl)C(=O)c2ccccc2C1=O)C(=O)O | inactive | 5.70 | 30
16 | O=C(O)CCC1=C(Br)C(=O)c2ccccc2C1=O | inactive |  | 15
17 | COCC/C(=C\C1=C(Br)C(=O)c2ccccc2C1=O)C(=O)O | inactive | 6.00 | 25
18 | COCC/C(=C\C1=C(Cl)C(=O)c2ccccc2C1=O)C(=O)O | inactive |  | 30
19 | C/C(=C\C1=CC(=O)c2ccccc2C1=O)C(=O)O | inactive | 5.52 | 20
20 | COCC/C(=C\C1=C(C)C(=O)c2ccccc2C1=O)C(=O)O | inactive |  | 30
